15 molecules from ChEMBL document CHEMBL1156280, “Design and synthesis of boron-containing PDE4 inhibitors using soft-drug strategy for potential dermatologic anti-inflammatory application” (Bioorg Med Chem Lett, 2010) can be followed below.

Series [1] has as its system Plasma. The series can be described thus: Metabolic stability in CD1 mouse plasma assessed as change in ester. In kind it is ADME, cell-free. In short, it runs like this: (§1)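 Compounds at 5 µM final in female CD-1 mouse plasma (K2EDTA) or PBS pH 7.4, 37 °C with mild shaking for 1 h. A time-0 plate was held on ice. Reactions were quenched with internal standard in acetonitrile or methanol, then centrifuged, and the supernatant was analysed by LC/MS/MS for loss of ester and appearance of the corresponding acid. Triplicates, values are means.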

For series [2], the system named is Plasma. The series is described as follows: Metabolic stability in CD1 mouse plasma assessed as change in formation of acid. In kind it is ADME, cell-free. In short, it runs like this:
as §1

Series [3] in a line: Chemical stability in phosphate buffer of pH 7.4 assessed as change in ester. Format: physicochemical. The settings on record: read-out: Activity. Put shortly:
as §1

The nature of series [4]: Inhibition of PDE4.
The nature of series [5]: Chemical stability in phosphate buffer of pH 7.4 assessed as formation of acid. In kind it is physicochemical. Put shortly:
as §1

Series [6] concerns Mus musculus. The series can be described thus: Antiinflammatory activity in mouse assessed as inhibition of phorbol ester-induced ear edema at 1 mg/ear. In kind it is functional.
The test system of series [7] is Mus musculus. The series can be described thus: Antiinflammatory activity in mouse assessed as inhibition of phorbol ester-induced ear edema at 3 mg/ear. In kind it is functional.
The subject of series [8] is THP-1. The series can be described thus: Antiinflammatory activity in human THP1 cells assessed as inhibition of IL2 release. In kind it is functional, cell-based.
Series [9] has as its system THP-1. The series can be described thus: Antiinflammatory activity in human THP1 cells assessed as inhibition of TNFalpha release. In kind it is functional, cell-based.
Series [10] deals with THP-1. The series can be described thus: Antiinflammatory activity in human THP1 cells assessed as inhibition of IL10 release. Format: functional, cell-based.
The nature of series [11]: Inhibition of PDE4 at 10 uM.
Series [12] concerns THP-1. The series can be described thus: Antiinflammatory activity in human THP1 cells assessed as inhibition of IL5 release. In kind it is functional, cell-based.
The subject of series [13] is THP-1. The series can be described thus: Antiinflammatory activity in human THP1 cells assessed as inhibition of IFN-gamma release. In kind it is functional, cell-based.
Series [14] can be described thus: Cmax in CD1 mouse at 100 mg/kg, sc. On the set-up: dose 100 mg/kg, route subcutaneous. Format: ADME, organism-based. The following applies: in vivo. Put shortly: (§2)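 Non-fasted CD-1 mice (n = 3 per group) received a single 100 mg/kg dose sc or po as a suspension in 1% carboxymethylcellulose. Plasma ester and its acid metabolite were followed over 6 h. Parameters came from a non-compartmental model, with bioavailability referenced to iv set at 100%.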

Series [15] can be described thus: Cmax in CD1 mouse at 25 mg/kg, iv. Format: ADME, organism-based. On the set-up: dose 25 mg/kg, route intravenous. The settings on record: in vivo. Put shortly:
(§3)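 A single 25 mg/kg iv dose in 1-methyl-2-pyrrolidone/propylene glycol/PEG-400 (10:40:50, v/v/v) was given to non-fasted CD-1 mice, n = 3. Plasma ester and acid were measured over 6 h. Non-compartmental analysis gave the PK parameters, and iv bioavailability was taken as 100%.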

A short description of series [16]: Oral bioavailability in CD1 mouse at 100 mg/kg. Format: ADME, organism-based. The settings on record: in vivo. In short, it runs like this:
as §2

Series [17] is described as follows: Tmax in CD1 mouse at 100 mg/kg, sc. Format: ADME, organism-based. On the set-up: dose 100 mg/kg, route subcutaneous. The settings on record: in vivo. Put shortly: as §2
Series [18] is described as follows: Half life in CD1 mouse at 25 mg/kg, iv. Format: ADME, organism-based. On the set-up: dose 25 mg/kg, route intravenous. The settings on record: in vivo. Put shortly: as §3
Series [19] in a line: Tmax in CD1 mouse at 100 mg/kg, po. On the set-up: dose 100 mg/kg, route oral. The settings on record: in vivo. Format: ADME, organism-based. Put shortly: as §2
A short description of series [20]: Bioavailability in CD1 mouse at 100 mg/kg, sc. Format: ADME, organism-based. The following applies: in vivo. In short, it runs like this: as §2
Series [21] concerns Mus musculus. The series is described as follows: Bioavailability in CD1 mouse at 25 mg/kg, iv. In kind it is ADME, organism-based. The settings on record: in vivo. Put shortly: as §3
Series [22] in a line: AUC in CD1 mouse at 100 mg/kg, po. Format: ADME, organism-based. The following applies: plasma. Also noted: dose 100 mg/kg, route oral. Put shortly: as §2
A short description of series [23]: Cmax in CD1 mouse at 100 mg/kg, po. Format: ADME, organism-based. On the set-up: dose 100 mg/kg, route oral. The settings on record: in vivo. Put shortly: as §2
Series [24] is described as follows: AUC in CD1 mouse at 100 mg/kg, sc. Format: ADME, organism-based. Also noted: dose 100 mg/kg, route subcutaneous. The following applies: plasma. In short, it runs like this:
as §2

pIC50: −log10 of the molar value.

For the molecule `COC(=O)c1ccc(Oc2ccc3c(c2)COB3O)cc1`, the Activity with Plasma [1] was -43.6%; in the series with Plasma [2] it was 29.4%. In [3], the percent change in ester was -8.9%. For the same molecule, the pIC50 (usually −log10 of the IC50, conventionally taken in molar units) in series [4] was 6.54.
`CC(C)OC(=O)c1ccc(Oc2ccc3c(c2)COB3O)cc1`: the Activity is reported as -58.9% in the series on Plasma [1] and 27.6% with Plasma [2]. For the same molecule, the percent change in ester in series [3] was -10.6%. This molecule also gave a pIC50 in series [4] of 6.89.
In the case of `COC(=O)c1ccc(Oc2ccc3c(c2)COB3O)nc1`, the Activity in [5] is 0.4%; in the series on Plasma [1], -42.4%; in the series with Plasma [2], 31.6%. Further, in series [3], the percent change in ester was -9.8%. This molecule also showed a negative logarithm of the IC50 (pIC50) in series [4] of 7.08.
As to `CCCOC(=O)c1ccc(Oc2ccc3c(c2)COB3O)cc1`, the Activity is recorded as -94.9% with Plasma [1] and 58.8% in the series on Plasma [2]. For the same molecule, the percent change in ester in series [3] is -8.8%. Besides, the pIC50 in series [4] is 6.12.
With `C[C@@H]1C[C@H]2[C@@H]3CCC4=CC(=O)C=C[C@]4(C)[C@@]3(F)[C@@H](O)C[C@]2(C)[C@@]1(O)C(=O)CO` [DEXAMETHASONE], the “inhibition (INH)” value in the series with Mus musculus [6] was 68%.
On to `CCCCOC(=O)c1ccc(Oc2ccc3c(c2)COB3O)nc1`, for which the Activity in series [5] is 0.4%; in the series with Plasma [1], -98%; with Plasma [2], 76.6%. Besides, the percent change in ester in series [3] is -8.9%. In series [4], this molecule had a pIC50 of 7.02.
The molecule `O=C(O)c1ccc(Oc2ccc3c(c2)COB3O)cc1` had a pIC50 in [4] of 5.19.
Turning to `COc1ccc(C2CNC(=O)C2)cc1OC1CCCC1` (stereo not drawn) [ROLIPRAM], the “inhibition (INH)” value in the series with Mus musculus [6] worked out at 6%; with Mus musculus [7], 53%.
With `N#Cc1ccc(Oc2ccc3c(c2)COB3O)cc1` [CRISABOROLE], the pIC50 in series [4] is 6.31.
For `O=C(O)c1ccc(Oc2ccc3c(c2)COB3O)nc1`, the pIC50 in the series with THP-1 [8], in the series on THP-1 [9], in the series on THP-1 [10], in the series with THP-1 [12] and in the series with THP-1 [13] was less than 5.00 in each case. In series [11], the inhibition (as a rule, the percentage by which the read-out fell short of the control) was 5%.
Regarding `CC(C)OC(=O)c1ccc(Oc2ccc3c(c2)COB3O)nc1`, the Activity in [5] is on record as 1.4%; with Plasma [1], -60.5%; in the series with Plasma [2], 36.4%. Further, in series [3], the percent change in ester is 2.4%. Also, the pIC50 in series [4] is 6.95.
For the molecule `CCOC(=O)c1ccc(Oc2ccc3c(c2)COB3O)nc1`, the Cmax – broadly, the peak of the concentration-time curve – amounted to 12700 ng/mL in [14], 12500 ng/mL in series [15] and 4390 ng/mL in series [23]. Also, the pIC50 was 7.00 with THP-1 [8]; 6.70 in the series with THP-1 [9]; 6.34 with THP-1 [10]; 6.70 with THP-1 [12]; 7.00 in the series on THP-1 [13]; 7.33 in series [4]. Besides, the bioavailability (commonly the share of a dose that reaches the circulation, judged against a reference dose that is usually intravenous) in series [16] came to 10.8%; in series [20] it was 97.8%. The Activity in the series on Plasma [1] is -72.5%. In the series on Mus musculus [6], the “inhibition (INH)” value stood at 59%. For the same molecule, the Tmax (commonly the time at which the peak concentration occurs) in series [17] stood at 30 min; in [19], 15 min. Besides, the half-life (in general, the time needed for the level to fall by half in the phase considered) in series [18] is 61.8 min. In addition, in series [3], the percent change in ester was -2.4%. Also, in the series on Mus musculus [21], the F is 100%. The figures for the AUC in [22] and in series [24] were 1660 ng·h/mL and 14500 ng·h/mL, respectively.
`CCOC(=O)c1ccc(Oc2ccc3c(c2)COB3O)cc1`: the Activity is on record as -76.2% in the series on Plasma [1] and 53.6% with Plasma [2]. The percent change in ester in series [3] was -3.2%. The molecule also showed a pIC50 in series [4] of 6.66.
As for `CCCOC(=O)c1ccc(Oc2ccc3c(c2)COB3O)nc1`, the Activity in series [5] was 0.5%; in the series on Plasma [1], -92.5%; in the series on Plasma [2], 79.8%. In series [3], the percent change in ester was -13.6%. The negative-log IC50 (pIC50) in series [4] was 6.89.
Consider `N#Cc1ccc(Oc2ccc3c(c2)COB3O)nc1`, for which the pIC50 in series [4] was 6.74.
